{"data": "Measured values collected from several papers", "PTGS1": "Prostaglandin G/H synthase 1 (PTGS1, Ovis aries, UniProt P05979)", "SIRT3": "NAD-dependent protein deacetylase sirtuin-3, mitochondrial (SIRT3, Homo sapiens, UniProt Q9NTG7)", "note": "Each line is one published result; the experiments were not run side by side."}
{"SMILES": "O=c1c(O)c(-c2ccc(O)cc2)oc2cc(O[C@@H]3O[C@H](CO)[C@@H](O)[C@H](O)[C@H]3O)cc(O)c12", "target": "PTGS1", "observed": "enzyme activity", "action": "inhibitor", "technique": "absorbance", "concentration": "50 µM", "inhibition": "58.8%"}
{"SMILES": "O=c1cc(-c2ccccc2)oc2c(Br)cc(Cl)cc12", "target": "SIRT3", "observed": "enzyme activity", "action": "inhibitor", "technique": "fluorescence", "concentration": "200 µM", "inhibition": "12%"}
{"SMILES": "O=c1c(O[C@@H]2O[C@H](CO)[C@@H](O)[C@H](O)[C@H]2O)c(-c2ccc(O)cc2)oc2cc(O[C@@H]3O[C@H](CO)[C@@H](O)[C@H](O)[C@H]3O)cc(O)c12", "target": "PTGS1", "observed": "enzyme activity", "action": "inhibitor", "technique": "absorbance", "concentration": "50 µM", "inhibition": "62.9%"}
{"SMILES": "CCCCCC1CC(=O)c2cc(F)cc(F)c2O1 (stereo not shown)", "target": "SIRT3", "observed": "enzyme activity", "action": "inhibitor", "technique": "fluorescence", "concentration": "200 µM", "inhibition": "9.6%"}
{"SMILES": "CCCCCCCCCCCCNC(=S)NCCCC[C@H](NC(=O)OCc1ccccc1)C(=O)N[C@@H](C)C(=O)N[C@@H](CCCNC(=N)N)C(N)=O", "target": "SIRT3", "observed": "enzyme activity", "action": "inhibitor", "concentration": "1 µM", "inhibition": "20%"}
{"SMILES": "O=c1c(O)c(-c2ccc(O)cc2)oc2cc(O)cc(O)c12", "target": "PTGS1", "observed": "enzyme activity", "action": "inhibitor", "technique": "absorbance", "concentration": "50 µM", "inhibition": "61.4%"}
{"SMILES": "NC(=O)CCNC(=S)NCCCC[C@H](NS(=O)(=O)c1cccc(F)c1)C(=O)N[C@@H](Cc1c[nH]c2ccccc12)C(=O)NC1CCC1", "target": "SIRT3", "observed": "enzyme activity", "action": "inhibitor", "concentration": "10 µM", "inhibition": "30%"}
{"SMILES": "CC(=S)NCCCC[C@H](NC(=O)OCc1ccccc1)C(=O)N[C@@H](Cc1c[nH]c2ccccc12)C(=O)N[C@@H](CCCNC(=N)N)C(N)=O", "target": "SIRT3", "observed": "enzyme activity", "action": "inhibitor", "concentration": "10 µM", "inhibition": "43%"}
{"SMILES": "O=C(Nc1ccc(S(=O)(=O)N2CCC(Cl)CC2)cc1)c1ccc([N+](=O)[O-])o1", "target": "Androgen receptor (Ar, Rattus norvegicus, UniProt P15207)", "observed": "ligand displacement", "technique": "radioligand", "concentration": "10 µM", "inhibition": "8%"}
{"SMILES": "COc1ccc2c(c1)C(CC(=O)O)=C/C2=C\\c1ccc(-c2ccccc2)cc1", "target": "PTGS1", "observed": "enzyme activity", "action": "inhibitor", "concentration": "4 µM", "inhibition": "49%"}
{"SMILES": "O=C(Nc1ccc(F)cc1)Nc1cccc(C(=O)Nc2ccc3[nH]ncc3c2)c1", "target": "BDNF/NT-3 growth factors receptor (NTRK2, Homo sapiens, UniProt Q16620)", "observed": "enzyme activity", "action": "inhibitor", "technique": "FRET", "concentration": "1 µM", "inhibition": "16.8%"}
{"SMILES": "CCCCCC1CC(=O)c2cc(Br)cc(Br)c2O1 (stereo not shown)", "target": "SIRT3", "observed": "enzyme activity", "action": "inhibitor", "technique": "fluorescence", "concentration": "200 µM", "inhibition": "6.5%"}
{"SMILES": "Oc1cccc(Nc2nc(-c3ccc(F)cc3F)cs2)c1", "target": "Sodium-dependent serotonin transporter (SLC6A4, Homo sapiens, UniProt P31645)", "observed": "cell-free assay", "concentration": "10 µM", "inhibition": "-7.7%"}
{"SMILES": "CCCCCC1CC(O)c2cc(Cl)cc(Br)c2O1 (stereo not shown)", "target": "SIRT3", "observed": "enzyme activity", "action": "inhibitor", "technique": "fluorescence", "concentration": "200 µM", "inhibition": "3.6%"}
{"SMILES": "CCCCCCCCCCCCNC(=S)NCCCC[C@H](NC(=O)OCc1ccccc1)C(=O)N[C@@H](Cc1c[nH]c2ccccc12)C(=O)N[C@@H](CCCNC(=N)N)C(N)=O", "target": "SIRT3", "observed": "enzyme activity", "action": "inhibitor", "concentration": "10 µM", "inhibition": "62%"}
{"SMILES": "CCCCCC1CCc2cc(Cl)cc(Br)c2O1 (stereo not shown)", "target": "SIRT3", "observed": "enzyme activity", "action": "inhibitor", "technique": "fluorescence", "concentration": "200 µM", "inhibition": "1.2%"}
{"SMILES": "CCCCCCCCCCCCNC(=S)NCCCC[C@H](NC(=O)OCc1ccccc1)C(=O)N[C@@H](Cc1c[nH]c2ccccc12)C(=O)N[C@@H](CCCCNC(=N)N)C(N)=O", "target": "SIRT3", "observed": "enzyme activity", "action": "inhibitor", "concentration": "10 µM", "inhibition": "20%"}
{"SMILES": "CCCCCCCC1CC(=O)c2cc(Cl)cc(Br)c2O1 (stereo not shown)", "target": "SIRT3", "observed": "enzyme activity", "action": "inhibitor", "technique": "fluorescence", "concentration": "200 µM", "inhibition": "8.3%"}
{"SMILES": "O=C(COc1ccc2cc(C(=O)Nc3ccccc3)ccc2c1)NCc1ccc(O)c(O)c1", "target": "Signal transducer and activator of transcription 5A, SH2 (Homo sapiens, UniProt P42229)", "observed": "ligand displacement", "technique": "FP", "concentration": "100 µM", "inhibition": "1%"}
{"SMILES": "CCCCNC(=S)NCCCC[C@H](NS(=O)(=O)c1cccc(F)c1)C(=O)N[C@@H](Cc1c[nH]c2ccccc12)C(=O)NC1CCC1", "target": "SIRT3", "observed": "enzyme activity", "action": "inhibitor", "concentration": "1 µM", "inhibition": "16%"}
{"SMILES": "O=C(c1ccc(Cl)cc1)N(Cc1ccccc1)C1CCCCC1", "target": "Type-2 angiotensin II receptor (AGTR2, Homo sapiens, UniProt P50052)", "observed": "cell-free assay", "concentration": "10 µM", "inhibition": "4.4%"}
{"SMILES": "CCN(CC)c1ccc(C2=NNC(=O)CC2C)cc1[N+](=O)[O-] (stereo not shown)", "target": "cGMP-inhibited 3',5'-cyclic phosphodiesterase 3B (PDE3B, Homo sapiens, UniProt Q13370)", "observed": "enzyme activity", "action": "inhibitor", "concentration": "0.1 µM", "inhibition": "97%"}
{"SMILES": "CN1CCN(CCCOc2ccc(=O)n(-c3ccc(Cl)c(Cl)c3)n2)CC1", "target": "Transient receptor potential cation channel subfamily V member 1 (TRPV1, Homo sapiens, UniProt Q8NER1)", "observed": "ligand displacement", "concentration": "1 µM", "inhibition": "17.1%"}
{"SMILES": "C[C@@H]1O[C@@H](OC[C@H]2O[C@@H](O[C@H]3[C@H](Oc4c(-c5ccc(O)cc5)oc5cc(O)cc(O)c5c4=O)O[C@H](CO)[C@@H](O)[C@@H]3O)[C@H](O)[C@@H](O)[C@@H]2O)[C@H](O)[C@H](O)[C@H]1O", "target": "PTGS1", "observed": "enzyme activity", "action": "inhibitor", "technique": "absorbance", "concentration": "50 µM", "inhibition": "53.3%"}
{"SMILES": "Cn1c(CNC(=S)NCCCC[C@H](NS(=O)(=O)c2cccc(F)c2)C(=O)N[C@@H](Cc2c[nH]c3ccccc23)C(=O)NC2CCC2)n[nH]c1=S", "target": "SIRT3", "observed": "enzyme activity", "action": "inhibitor", "concentration": "30 µM", "inhibition": "51%"}
{"SMILES": "O=C1CC(CCc2c[nH]c3ccccc23)Oc2c(Br)cc(Cl)cc21 (stereo not shown)", "target": "SIRT3", "observed": "enzyme activity", "action": "inhibitor", "technique": "fluorescence", "concentration": "200 µM", "inhibition": "20%"}
{"SMILES": "CC(=S)NCCCC[C@H](NC(=O)OCc1ccccc1)C(=O)N[C@@H](Cc1c[nH]c2ccccc12)C(=O)N[C@@H](CCCCN)C(N)=O", "target": "SIRT3", "observed": "enzyme activity", "action": "inhibitor", "concentration": "10 µM", "inhibition": "59%"}
{"SMILES": "COc1cc(NC(C)=O)c(Cl)cc1C(=O)Nc1nccs1", "target": "Gamma-aminobutyric acid receptor subunit alpha-1 (GABRA1, Homo sapiens, UniProt P14867)", "observed": "cell-free assay", "concentration": "10 µM", "inhibition": "-34.8%"}
{"SMILES": "CCCCCCCCCCCCNC(=S)NCCCC[C@H](NS(C)(=O)=O)C(=O)N[C@H](C)C(=O)N[C@@H](CCCNC(=N)N)C(=O)O", "target": "SIRT3", "observed": "enzyme activity", "action": "inhibitor", "concentration": "100 µM", "inhibition": "34%"}
{"SMILES": "C=CN1CCCn2c1nc1c2c(=O)n(C)c(=O)n1C", "target": "Adenosine receptor A2a (Adora2a, Rattus norvegicus, UniProt P30543)", "observed": "ligand displacement", "technique": "radioligand", "concentration": "25 µM", "setting": "cell membranes", "inhibition": "47%"}
{"SMILES": "CCCCCCCCCCCCNC(=S)NCCCC[C@H](NC(=O)OCc1ccccc1)C(=O)N[C@@H](Cc1c[nH]c2ccccc12)C(=O)N[C@@H](CCCCN)C(N)=O", "target": "SIRT3", "observed": "enzyme activity", "action": "inhibitor", "concentration": "10 µM", "inhibition": "21%"}
{"SMILES": "CN(C)C1CCN(CC#Cc2nn(C3CCCC3)c3nc(NCc4ccccc4)ncc23)C1 (stereo not shown)", "target": "Ribosomal protein S6 kinase alpha-3 (RPS6KA3, Homo sapiens, UniProt P51812)", "observed": "enzyme activity", "action": "inhibitor", "technique": "FRET", "concentration": "1 µM", "inhibition": "2%"}
{"SMILES": "CCCCCC1CC(=O)c2ccc(F)cc2O1 (stereo not shown)", "target": "SIRT3", "observed": "enzyme activity", "action": "inhibitor", "technique": "fluorescence", "concentration": "200 µM", "inhibition": "2.2%"}
{"SMILES": "CCCCCCCCCCCCNC(=S)NCCCC[C@H](NC(=O)OCc1ccccc1)C(=O)N[C@@H](CCCCN)C(=O)N[C@@H](CCCNC(=N)N)C(N)=O", "target": "SIRT3", "observed": "enzyme activity", "action": "inhibitor", "concentration": "1 µM", "inhibition": "54%"}
